{"source": "paper PMC3058861", "about": "(Archives of biochemistry and biophysics, 2010)", "key": {"[1]": {"biological_target": "T1, hSULT2A1-PAP complex (Homo sapiens, UniProt Q06520)", "T1 sequence (Q06520 1-285)": "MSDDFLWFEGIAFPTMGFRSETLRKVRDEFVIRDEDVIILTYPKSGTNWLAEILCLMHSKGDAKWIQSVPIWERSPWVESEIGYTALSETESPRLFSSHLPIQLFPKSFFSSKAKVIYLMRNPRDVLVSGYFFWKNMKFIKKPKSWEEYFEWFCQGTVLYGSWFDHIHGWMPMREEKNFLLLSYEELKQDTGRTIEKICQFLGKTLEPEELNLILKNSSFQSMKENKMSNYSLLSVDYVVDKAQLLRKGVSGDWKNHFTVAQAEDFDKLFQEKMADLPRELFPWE", "assay": "Ligand binding to the hSULT2A1-PAP complex by intrinsic tryptophan fluorescence"}, "[2]": {"biological_target": "T2, hSULT2A1 (Homo sapiens, UniProt Q06520)", "T2 sequence (Q06520 1-285)": "T1 sequence (Q06520 1-285)", "assay": "Kinetics of DHEA sulfation catalyzed by recombinant hSULT2A1", "type": "biochemical", "details": "for substrate inhibition by DHEA: 0.1-2.0 μM DHEA; for substrate inhibition by PAPS: 1.0-300 μM PAPS"}, "[3]": {"assay": "Determination of DHEA solubility by light scattering", "type": "physicochemical", "details": "potassium phosphate buffer, pH 7, aqueous buffer"}, "[4]": {"biological_target": "T2, hSULT2A1", "assay": "Ligand binding to ligand-free hSULT2A1 by intrinsic tryptophan fluorescence", "details": "read-out: dissociation constant (hyperbolic single site); ligand-free enzyme, pH 7.0, 37 °C"}, "[5]": {"biological_target": "T3, hSULT2A1-DHEA complex (Homo sapiens, UniProt Q06520)", "T3 sequence (Q06520 1-285)": "T1 sequence (Q06520 1-285)", "assay": "Ligand binding to the hSULT2A1-DHEA complex by intrinsic tryptophan fluorescence", "details": "read-out: Kd2(app); enzyme pretreated with 80 μM (0.08 mM) DHEA", "in_short": "(§1)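 Purified recombinant hSULT2A1 at 25 nM (dimer basis) was equilibrated 15 min, then pretreated with 80 μM DHEA or 80 μM DHEAS. Test ligand (1.0–300 μM) was added stepwise with stirring at 37 ± 2 °C, and intrinsic tryptophan fluorescence was read after each addition. Data were fitted to a two-site Adair model, with Kd taken as the reciprocal association constants. Triplicates, mean ± SD.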"}, "[6]": {"biological_target": "T4, hSULT2A1-DHEAS complex (Homo sapiens, UniProt Q06520)", "T4 sequence (Q06520 1-285)": "T1 sequence (Q06520 1-285)", "type": "binding", "details": "for Kd: enzyme pretreated with 80 μM (0.08 mM) DHEAS", "in_short": "as §1"}, "[7]": {"biological_target": "T2, hSULT2A1", "details": "sulfation of pregnenolone; cited from earlier work"}, "[8]": {"details": "read-out: Kd2(app), in the presence of 100 μM (0.1 mM) PAP"}, "[9]": {"details": "0.25-20 μM DHEA, 200 μM PAPS, pH 7.0, 37 °C, substrate inhibition equation"}}, "note": "Structures can show the parent of a compound that is named as a salt. Where two headings read alike, the source gives them in different places.", "data": [{"smiles": "C[C@]12CC[C@H](O)CC1=CC[C@@H]1[C@@H]2CC[C@]2(C)C(=O)CC[C@@H]12", "note": "[DHEA, dehydroepiandrosterone (5-androsten-3β-ol-17-one)]", "values": [{"measurement": "Kd", "setting": "[1]; [8]", "value": "22 ± 3.2", "unit": "µM"}, {"measurement": "substrate inhibition by DHEA", "setting": "[2]; intermediate PAPS 5.0 – 60 μM", "value": "substrate inhibition was observed"}, {"measurement": "substrate inhibition by DHEA", "setting": "[2]; lowest (1.0 μM) and highest (100 and 300 μM) PAPS", "value": "substrate inhibition was not evident"}, {"measurement": "Kis (substrate inhibition constant)", "setting": "[2]; [9]", "value": "8 ± 3", "unit": "µM"}, {"measurement": "Km", "setting": "[2]; [9]", "value": "0.8 ± 0.3", "unit": "µM"}, {"measurement": "Vmax", "setting": "[2]; [9]", "value": "245 ± 40", "unit": "nmol/min/mg"}, {"measurement": "solubility", "setting": "[3]", "value": 80, "unit": "µM"}]}, {"smiles": "C[C@]12CC[C@H](OS(=O)(=O)O)CC1=CC[C@@H]1[C@@H]2CC[C@]2(C)C(=O)CC[C@@H]12", "note": "[DHEAS, dehydroepiandrosterone sulfate]", "values": [{"measurement": "Kd", "setting": "[1]; read-out: Kd1(app), in the presence of 100 μM (0.1 mM) PAP", "value": "3.3 ± 0.2", "unit": "µM"}, {"measurement": "Kd", "setting": "[1]; [8]", "value": "3.3 ± 0.2", "unit": "µM"}, {"measurement": "Kd", "setting": "[1]; read-out: Kd(app) (hyperbolic single site), in the presence of 100 μM PAP", "value": "3.3 ± 0.2", "unit": "µM"}, {"measurement": "Kd", "setting": "[4]", "value": "7.2 ± 0.3", "unit": "µM"}]}, {"smiles": "Nc1ncnc2c1ncn2[C@@H]1O[C@H](COP(=O)(O)O)[C@@H](OP(=O)(O)O)[C@H]1O", "note": "[PAP, adenosine 3′,5′-diphosphate]", "values": [{"measurement": "Kd", "setting": "[5]", "value": "243 ± 27", "unit": "µM"}, {"measurement": "Kd", "setting": "[6]; read-out: Kd2(app)", "value": "415 ± 75", "unit": "µM"}]}, {"smiles": "Nc1ncnc2c1ncn2[C@@H]1O[C@H](COP(=O)(O)OS(=O)(=O)O)[C@@H](OP(=O)(O)O)[C@H]1O", "note": "[PAPS, 3′-phosphoadenosine 5′-phosphosulfate]", "values": [{"measurement": "substrate inhibition by PAPS", "setting": "[2]; 80 μM DHEA", "value": "significant substrate inhibition"}, {"measurement": "substrate inhibition by PAPS", "setting": "[2]; DHEA 0.1 μM - 2.0 μM", "value": "no indication that PAPS displayed substrate inhibition"}, {"measurement": "substrate inhibition by PAPS", "setting": "[2]; DHEA 5.0 μM or 20 μM", "value": "did not exhibit substrate inhibition"}, {"measurement": "Kd2(app) relative to Kd1(app)", "setting": "[6]; enzyme pretreated with 80 μM DHEAS", "value": "over 200 fold"}, {"measurement": "Kd", "setting": "[6]; read-out: Kd1(app)", "value": "1.3 ± 0.4", "unit": "µM"}, {"measurement": "Kd", "setting": "[6]; read-out: Kd2(app)", "value": "315 ± 27", "unit": "µM"}]}, {"smiles": "CC(=O)[C@H]1CC[C@H]2[C@@H]3CC=C4C[C@@H](O)CC[C@]4(C)[C@H]3CC[C@]12C", "note": "[pregnenolone]", "values": [{"measurement": "catalytic efficiency (kcat/Km) with hSULT2A1 relative to hSULT2B1 and hSULT2B2", "setting": "[7]", "value": "3-8 fold"}]}]}
